Reference: publication PMC6021137 (Clinical cancer research : an official journal of the …, 2013)
“And” between values parts separate entries of the source, which are not always exact repeats. Equal entries are not always repeated.

Experiments:
CWR22Pc xenograft tumors = experiment: CWR22Pc xenograft tumor growth; format: in vivo
CWR22Pc cells [1] = experiment: Caspase-3 activation assay; format: cell-based, human; conditions: 800 nM, 48 h
[2] = test system: Stat5a/b nuclear translocation; experiment: Nuclear translocation of Stat5a/b, immunofluorescence in PC-3 cells; format: cell-based, human; conditions: 200 nM AZD1480 for 2 h, 10 nM hPrl 20 min
[3] = test system: normal prostate epithelial cells (RC165N); experiment: Cell viability assay; format: cell-based; conditions: Homo sapiens, 72 h
CWR22Rv1 cells [4] = experiment: Cell viability assay; format: cell-based; conditions: Homo sapiens, CWR22Rv1, 72 h, read-out: GI50 (number of viable cells decreased by 50%)
Stat5b [5] = target: T1, Stat5b (Homo sapiens, UniProt O60674); experiment: Stat5b phosphorylation, immunoprecipitation/immunoblotting, CWR22Pc cells; format: cell-based
Stat5a [6] = target: T2, Stat5a (Homo sapiens, UniProt O60674); experiment: Stat5a phosphorylation, immunoprecipitation/immunoblotting, CWR22Pc cells; format: cell-based; conditions: read-out: IC50, inhibition of constitutive activation of Stat5a; exponentially growing CWR22Pc cells
CWR22Pc cells [7] = experiment: Cell viability assay; format: cell-based; conditions: Homo sapiens, 72 h, read-out: GI50 (number of viable cells decreased by 50%)
Stat5b [8] = target: T1, Stat5b; experiment: Stat5b phosphorylation, immunoprecipitation/immunoblotting, CWR22Rv1 cells; format: cell-based
CWR22Pc cells [9] = experiment: Cell cycle analysis; format: cell-based, human; conditions: CWR22Pc, 24, 48 and 72 h
[10] = test system: CWR22Rv1 tumor xenografts (s.c.); experiment: Subcutaneous CWR22Rv1 xenograft tumor growth; format: in vivo, SCID mice; conditions: for suppression of s.c. tumor growth at end of treatment: oral gavage
[11] = test system: CWR22Rv1 tumor xenografts (orthotopic); experiment: Orthotopic CWR22Rv1 xenograft tumor growth; format: in vivo, SCID mice; conditions: oral gavage
Procedure, shortened: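 Luciferase-tagged CWR22Rv1 cells were implanted orthotopically into the prostates of male CB-17 SCID mice. Mice received test compound at 10 or 30 mg/kg, or vehicle (0.1% Tween 80/0.5% methylcellulose), daily by oral gavage. […]. Growth suppression was assessed at end of treatment versus vehicle.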

[12] = test system: clinical prostate cancers ex vivo in organ explant cultures; experiment: Ex vivo organ explant cultures of clinical PCs; format: cell-based, human
CWR22Rv1 cells [13] = experiment: Caspase-3 activation assay; format: cell-based, human; conditions: 800 nM, 72 h
Stat5a/b dimerization = Stat5a/b dimerization by co-immunoprecipitation in PC-3 cells; format: cell-based, human; conditions: 2 h pre-treatment, 10 nM hPrl
Stat5a [14] = target: T2, Stat5a; experiment: Stat5a phosphorylation, immunoprecipitation/immunoblotting, CWR22Rv1 cells; format: cell-based; conditions: read-out: IC50, inhibition of constitutive activation of Stat5a; exponentially growing CWR22Rv1 cells
DU145 = experiment: Cell viability assay; format: cell-based; conditions: Homo sapiens, DU-145, 72 h
PC-3 = experiment: Cell viability assay; format: cell-based; conditions: Homo sapiens, PC-3, 72 h
[15] = tumors harvested at end of treatment

T1 sequence (O60674 whole entry): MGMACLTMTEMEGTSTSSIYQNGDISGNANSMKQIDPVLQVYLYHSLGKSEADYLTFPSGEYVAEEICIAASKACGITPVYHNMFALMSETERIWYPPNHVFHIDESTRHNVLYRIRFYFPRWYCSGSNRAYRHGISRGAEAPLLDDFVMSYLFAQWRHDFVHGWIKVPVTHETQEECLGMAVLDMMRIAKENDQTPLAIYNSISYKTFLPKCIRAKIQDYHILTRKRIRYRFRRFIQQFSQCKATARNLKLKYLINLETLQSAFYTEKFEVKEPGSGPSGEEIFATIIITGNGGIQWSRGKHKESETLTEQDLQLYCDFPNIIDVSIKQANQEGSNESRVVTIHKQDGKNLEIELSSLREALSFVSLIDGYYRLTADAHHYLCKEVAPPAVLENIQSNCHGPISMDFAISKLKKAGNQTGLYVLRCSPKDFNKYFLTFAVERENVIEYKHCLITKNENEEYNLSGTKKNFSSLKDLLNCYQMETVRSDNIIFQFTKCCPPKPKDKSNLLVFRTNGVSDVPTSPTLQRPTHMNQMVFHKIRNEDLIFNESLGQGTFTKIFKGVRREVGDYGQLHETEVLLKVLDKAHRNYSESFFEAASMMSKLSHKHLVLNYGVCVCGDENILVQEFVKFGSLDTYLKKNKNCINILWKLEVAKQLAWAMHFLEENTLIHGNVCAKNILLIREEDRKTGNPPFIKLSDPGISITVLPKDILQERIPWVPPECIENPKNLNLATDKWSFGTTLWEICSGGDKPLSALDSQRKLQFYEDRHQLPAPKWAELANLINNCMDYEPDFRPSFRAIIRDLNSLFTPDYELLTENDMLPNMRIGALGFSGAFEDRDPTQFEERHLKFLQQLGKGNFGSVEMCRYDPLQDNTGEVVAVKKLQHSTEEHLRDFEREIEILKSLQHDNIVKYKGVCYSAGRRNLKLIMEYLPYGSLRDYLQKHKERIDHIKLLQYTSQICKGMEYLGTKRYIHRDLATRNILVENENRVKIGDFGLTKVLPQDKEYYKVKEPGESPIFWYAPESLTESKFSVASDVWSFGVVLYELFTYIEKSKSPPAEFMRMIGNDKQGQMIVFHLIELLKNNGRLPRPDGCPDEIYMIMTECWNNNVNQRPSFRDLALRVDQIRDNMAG
T2 sequence (O60674 whole entry): as above

SMILES: Cc1cc(Nc2nc(N[C@@H](C)c3ncc(F)cn3)ncc2Cl)n[nH]1 [AZD1480, 5-Chloro-N(2)-[(1S)-1-(5-fluoropyrimidin-2-yl)ethyl]-N(4)-(5-methyl-1H-pyrazol-3-yl)pyrimidine-2,4-diamine]
- inhibition of primary CWR22Pc tumor growth (TW 1) (CWR22Pc xenograft tumors; 30 mg/kg daily oral, 21 days from day 12): 73%
- emergence of CR CWR22Pc tumors (TW 2) (CWR22Pc xenograft tumors; 30 mg/kg daily oral, from day 13 after androgen deprivation): significantly blocked
- growth of established CR CWR22Pc tumors (TW 3) (CWR22Pc xenograft tumors; 30 mg/kg daily oral, from day 23 after androgen deprivation): significantly blocked
- overall survival of tumor-bearing mice (CWR22Pc xenograft tumors; TWs 2 and 3, vs docetaxel-treated mice): better overall survival
- levels of full-length AR, AR splice variants and tissue PSA in tumor lysates (CWR22Pc xenograft tumors; immunoblotting, TWs 1, 2 and 3): did not affect
- nuclear Stat5a/b levels in CWR22Pc tumors (IHC) (CWR22Pc xenograft tumors; [15]): decreased nuclear Stat5a/b levels in all TWs significantly
- fraction of viable tumor cells in CWR22Pc tumors (CWR22Pc xenograft tumors; tumors harvested at end of treatment, all TWs): reduced the fraction of viable tumor cells in all TWs
- increase in caspase-3 activation (CWR22Pc cells [1]): 150%
- ligand-induced nuclear translocation of Stat5a/b [2]: no ligand-induced nuclear immunostaining of Stat5a/b
- GI50 [3]: 2080 nM
- GI50 (CWR22Rv1 cells [4]): 438 nM
- IC50 (Stat5b [5]; read-out: IC50 for Prl-induced Stat5b phosphorylation, serum-starved CWR22Pc cells, 10 nM hPrl): 70 nM
- IC50 (Stat5b [5]; read-out: IC50 for Stat5b phosphorylation (constitutive), exponentially growing CWR22Pc cells): 65 nM
- IC50 (Stat5a [6]): 7 nM
- GI50 (CWR22Pc cells [7]): 482 nM
- IC50 (Stat5b [8]; read-out: IC50 for Prl-induced Stat5b phosphorylation, serum-starved CWR22Rv1 cells, 10 nM hPrl): 48 nM
- IC50 (Stat5b [8]; read-out: IC50 for Stat5b phosphorylation (constitutive), exponentially growing CWR22Rv1 cells): 65 nM
- cell cycle distribution: G1, G2-M and dead cells (sub G1) (CWR22Pc cells [9]): fraction of dead cells (sub G1) was increased at all time points
- suppression of s.c. tumor growth at end of treatment ([10]; 10 mg/kg daily): 52%
- suppression of s.c. tumor growth at end of treatment ([10]; 30 mg/kg daily): 72%
- Stat5a/b phosphorylation in s.c. xenograft tumor lysates ([10]; 2 h following 30 mg/kg): significant inhibition of Stat5a/b phosphorylation
- decrease in nuclear Stat5a/b in tumor tissues relative to control (IHC) ([10]; tumors harvested after 11 days of drug treatment): 70%
- suppression of orthotopic tumor growth ([11]; 10 mg/kg daily): 6%
- suppression of orthotopic tumor growth ([11]; 30 mg/kg daily): 54%
- nuclear Stat5a/b levels in explants ([12]; 9 responsive PCs, both AZD1480 treatment groups): significantly decreased
- clinical PCs not responding (non-responders) ([12]; 7 days culture): 3 of the 12 and 3
- clinical PCs responding by loss of viable epithelium (responders) ([12]; 7 days culture): Nine of 12
- concentration from which extensive loss of viable epithelium starts ([12]; responders, 7 days culture): 25 µM
- increase in caspase-3 activation (CWR22Rv1 cells [13]): 200%
- hPrl-induced Stat5a/b dimerization (Stat5a/b dimerization): potently inhibited
- IC50 (Stat5a [14]): 16 nM
- GI50 (DU145): 3520 nM
- GI50 (PC-3): 1760 nM

SMILES: CC(O)(CS(=O)(=O)c1ccc(F)cc1)C(=O)Nc1ccc(C#N)c(C(F)(F)F)c1 (stereo not drawn) [bicalutamide, reference compound]
- suppression of primary CWR22Pc tumor growth (TW 1) (CWR22Pc xenograft tumors; 50 mg/kg daily oral, 21 days from day 12): 30%
- nuclear Stat5a/b levels in CWR22Pc tumors (IHC) (CWR22Pc xenograft tumors; [15]): no effect

SMILES: CC(=O)O[C@@]12CO[C@@H]1C[C@H](O)[C@@]1(C)C(=O)[C@H](O)C3=C(C)[C@@H](OC(=O)[C@H](O)[C@@H](NC(=O)OC(C)(C)C)c4ccccc4)C[C@@](O)([C@@H](OC(=O)c4ccccc4)[C@H]21)C3(C)C [docetaxel, reference compound]
- nuclear Stat5a/b levels in CWR22Pc tumors (IHC) (CWR22Pc xenograft tumors; [15]): no effect
